Measured values as given in ChEMBL document CHEMBL4396879, “Conjugation of Short Peptides to Dibenzodiazepinone-Type Muscarinic Acetylcholine Receptor Ligands Determines M2R Selectivity” (J Med Chem, 2019).

What was measured:
[1] = molecular target: T1, Muscarinic acetylcholine receptor M2 and M5 (Homo sapiens) (UniProt P08172+P08912); assay: Selectivity ratio of Ki for human muscarinic M5 receptor expressed in stable CHO-K1 cells to Ki for human muscarinic M2 receptor expressed in stable CHO-K1 cells; format: cell-based
[2] = molecular target: T2, Muscarinic acetylcholine receptors; M2 & M3 (Homo sapiens) (UniProt P20309+P08172); assay: Selectivity ratio of Ki for human muscarinic M3 receptor expressed in stable CHO-K1 cells to Ki for human muscarinic M2 receptor expressed in stable CHO-K1 cells; format: cell-based
T2 sequence (P20309 whole entry, looked up, one chain of several): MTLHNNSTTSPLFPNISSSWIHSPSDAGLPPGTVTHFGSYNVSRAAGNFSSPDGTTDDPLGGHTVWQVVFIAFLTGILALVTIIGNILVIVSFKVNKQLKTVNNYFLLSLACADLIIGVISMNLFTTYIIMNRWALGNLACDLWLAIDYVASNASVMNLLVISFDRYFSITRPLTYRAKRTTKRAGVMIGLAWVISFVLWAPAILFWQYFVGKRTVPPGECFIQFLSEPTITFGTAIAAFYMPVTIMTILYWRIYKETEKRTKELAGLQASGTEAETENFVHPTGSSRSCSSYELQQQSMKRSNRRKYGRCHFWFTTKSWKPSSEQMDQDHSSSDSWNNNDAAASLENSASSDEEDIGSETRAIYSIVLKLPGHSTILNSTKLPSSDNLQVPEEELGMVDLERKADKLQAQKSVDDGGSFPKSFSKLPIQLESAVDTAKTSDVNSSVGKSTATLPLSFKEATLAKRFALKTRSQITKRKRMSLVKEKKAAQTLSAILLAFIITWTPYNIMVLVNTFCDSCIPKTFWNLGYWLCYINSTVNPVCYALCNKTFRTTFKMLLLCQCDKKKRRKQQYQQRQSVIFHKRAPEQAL

[3] = molecular target: T3, Muscarinic acetylcholine receptor M5 (Homo sapiens, UniProt P08912); assay: Displacement of [3H]-NMS from human muscarinic M5 receptor expressed in CHO-K9 cells after 3 hrs by microbeta2 scintillation counting method; format: cell-based
T3 sequence (P08912 whole entry): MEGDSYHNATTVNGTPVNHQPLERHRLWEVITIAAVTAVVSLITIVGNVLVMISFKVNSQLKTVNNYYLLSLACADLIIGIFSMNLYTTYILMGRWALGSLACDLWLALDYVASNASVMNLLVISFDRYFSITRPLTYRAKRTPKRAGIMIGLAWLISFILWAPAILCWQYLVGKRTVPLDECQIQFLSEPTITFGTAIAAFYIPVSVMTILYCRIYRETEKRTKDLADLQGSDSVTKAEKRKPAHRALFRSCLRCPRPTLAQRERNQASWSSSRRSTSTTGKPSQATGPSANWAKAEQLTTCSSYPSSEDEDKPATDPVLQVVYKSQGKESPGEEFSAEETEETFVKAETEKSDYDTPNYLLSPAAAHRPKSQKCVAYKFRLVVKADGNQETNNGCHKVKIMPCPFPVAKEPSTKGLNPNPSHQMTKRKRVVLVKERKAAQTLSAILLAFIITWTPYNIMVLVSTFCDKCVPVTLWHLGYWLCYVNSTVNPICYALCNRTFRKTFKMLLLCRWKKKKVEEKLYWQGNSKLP
Procedure, shortened: (§1)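 [3H]NMS competition binding on intact CHO-hMxR cells in L15 medium with 1% BSA, 3 h at 22 ± 1 °C with gentle shaking. [3H]NMS was 0.2 nM (M1, M2, M3), 0.1 nM (M4) or 0.3 nM (M5). […] Cells were lysed in urea/acetic acid/Triton and counted by liquid scintillation. Ki from Cheng-Prusoff. Triplicates, ≥3 experiments.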

[4] = molecular target: T4, Muscarinic acetylcholine receptor M1 (Homo sapiens, UniProt P11229); assay: Displacement of [3H]-NMS from human muscarinic M1 receptor expressed in CHO-K9 cells after 3 hrs by microbeta2 scintillation counting method; format: cell-based; procedure, shortened: as §1
T4 sequence (P11229 whole entry): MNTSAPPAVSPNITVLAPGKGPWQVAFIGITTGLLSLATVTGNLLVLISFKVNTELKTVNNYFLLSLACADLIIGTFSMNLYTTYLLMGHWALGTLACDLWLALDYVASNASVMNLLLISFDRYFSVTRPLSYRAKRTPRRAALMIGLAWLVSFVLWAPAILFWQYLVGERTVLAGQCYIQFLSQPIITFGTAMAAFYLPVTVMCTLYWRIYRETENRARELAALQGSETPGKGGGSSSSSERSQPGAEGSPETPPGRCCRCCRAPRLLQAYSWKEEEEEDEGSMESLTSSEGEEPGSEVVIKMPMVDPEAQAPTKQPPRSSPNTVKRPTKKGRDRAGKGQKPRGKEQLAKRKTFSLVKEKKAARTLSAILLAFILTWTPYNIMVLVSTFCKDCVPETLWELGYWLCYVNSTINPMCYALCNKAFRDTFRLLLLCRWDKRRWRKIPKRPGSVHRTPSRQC

[5] = molecular target: Muscarinic acetylcholine receptor M3 (Homo sapiens, UniProt P20309); assay: Displacement of [3H]-NMS from human muscarinic M3 receptor expressed in CHO-K9 cells after 3 hrs by microbeta2 scintillation counting method; format: cell-based; procedure, shortened: as §1
Chain of Muscarinic acetylcholine receptor M3 (P20309 whole entry): as the sequence (P20309 whole entry, looked up, one chain of several) above

[6] = molecular target: T5, Muscarinic acetylcholine receptor M2 (Homo sapiens, UniProt P08172); assay: Displacement of [3H]-NMS from human muscarinic M2 receptor expressed in CHO-K9 cells after 3 hrs by microbeta2 scintillation counting method; format: cell-based; procedure, shortened: as §1
T5 sequence (P08172 whole entry): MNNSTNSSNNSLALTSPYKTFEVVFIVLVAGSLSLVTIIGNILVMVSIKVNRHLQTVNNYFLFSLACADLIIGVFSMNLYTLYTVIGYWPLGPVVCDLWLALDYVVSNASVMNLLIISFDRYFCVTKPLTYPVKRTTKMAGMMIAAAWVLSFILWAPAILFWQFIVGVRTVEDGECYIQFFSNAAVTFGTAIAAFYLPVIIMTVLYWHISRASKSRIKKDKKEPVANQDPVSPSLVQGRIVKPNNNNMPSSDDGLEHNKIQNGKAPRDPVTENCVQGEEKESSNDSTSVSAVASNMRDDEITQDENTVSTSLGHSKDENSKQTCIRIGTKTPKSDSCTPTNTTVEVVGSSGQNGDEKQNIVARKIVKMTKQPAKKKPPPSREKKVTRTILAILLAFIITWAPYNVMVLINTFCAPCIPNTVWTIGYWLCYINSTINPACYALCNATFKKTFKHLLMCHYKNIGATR

[7] = molecular target: T6, Muscarinic acetylcholine receptor M4 (Homo sapiens, UniProt P08173); assay: Displacement of [3H]-NMS from human muscarinic M4 receptor expressed in CHO-K9 cells after 3 hrs by microbeta2 scintillation counting method; format: cell-based; procedure, shortened: as §1
T6 sequence (P08173 whole entry): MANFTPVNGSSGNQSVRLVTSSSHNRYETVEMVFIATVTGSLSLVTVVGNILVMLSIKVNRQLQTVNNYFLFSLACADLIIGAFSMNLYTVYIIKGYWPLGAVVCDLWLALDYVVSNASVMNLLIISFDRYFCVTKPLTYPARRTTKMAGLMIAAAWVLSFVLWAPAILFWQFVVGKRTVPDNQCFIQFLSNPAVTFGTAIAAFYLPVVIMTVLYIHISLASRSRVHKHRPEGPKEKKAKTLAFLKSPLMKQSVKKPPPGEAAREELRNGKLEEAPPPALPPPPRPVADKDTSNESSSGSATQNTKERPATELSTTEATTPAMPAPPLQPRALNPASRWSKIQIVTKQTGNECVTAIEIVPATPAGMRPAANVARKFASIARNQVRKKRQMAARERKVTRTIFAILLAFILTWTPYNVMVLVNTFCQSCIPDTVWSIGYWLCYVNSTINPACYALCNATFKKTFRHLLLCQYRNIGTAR

[8] = molecular target: T1, Muscarinic acetylcholine receptor M2 and M5 (Homo sapiens); assay: Selectivity ratio of Ki for human muscarinic M5 receptor expressed in CHO-K9 cells to Ki for human muscarinic M2 receptor expressed in CHO-K9 cells; format: cell-based
Procedure, shortened: (§2)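 Ratio of mean Ki values. Each Ki came from an individual [3H]NMS competition experiment at the given CHO-hMxR subtype, converting IC50 to Ki by Cheng-Prusoff before averaging.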

[9] = molecular target: T2, Muscarinic acetylcholine receptors; M2 & M3 (Homo sapiens); assay: Selectivity ratio of Ki for human muscarinic M3 receptor expressed in CHO-K9 cells to Ki for human muscarinic M2 receptor expressed in CHO-K9 cells; format: cell-based; procedure, shortened: as §2
[10] = molecular target: Muscarinic acetylcholine receptor M2 and M4 (Homo sapiens) (UniProt P08173+P08172); assay: Selectivity ratio of Ki for human muscarinic M4 receptor expressed in CHO-K9 cells to Ki for human muscarinic M2 receptor expressed in CHO-K9 cells; format: cell-based; procedure, shortened: as §2
[11] = molecular target: Muscarinic acetylcholine receptors; M1 & M2 (Homo sapiens) (UniProt P11229+P08172); assay: Selectivity ratio of Ki for human muscarinic M1 receptor expressed in CHO-K9 cells to Ki for human muscarinic M2 receptor expressed in CHO-K9 cells; format: cell-based; procedure, shortened: as §2
[12] = molecular target: T7, Muscarinic acetylcholine receptor M2 (Homo sapiens) (UniProt P08172); assay: Antagonist activity at human muscarinic M2 receptor expressed in HEK293 cells co-expressing HA-Galphaq/i5 assessed as inhibition of carbachol-induced IP1 accumulation pre-incubated for 30 mins followed by carbachol addition and measured after 1 hr by HTRF assay; format: functional, cell-based
T7 sequence (whole entry): T5 sequence (P08172 whole entry)
Procedure, shortened: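 HEK-293 cells transiently cotransfected (receptor plus HA-tagged Gαqi5), detached after 1 day and seeded at 10,000 cells/well for 24 h at 37 °C. Duplicates.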

Ratio Ki [1] | Ratio Ki [2] | Ki [3] [nM] | Ki [4] [nM] | Ki [5] [nM] | Ki [6] [nM] | Ki [7] [nM] | Ratio Ki [8] | Ratio Ki [9] | Ratio Ki [10] | Ratio Ki [11] | SMILES | inhibition [12]
89 | 11 | – | – | – | – | – | – | – | – | – | CCCN(CCC)CC1CCCCN1CCNC(=O)N1c2ccccc2C(=O)Nc2cccnc21 (stereo not given) | –
– | – | 30.9 | 2.29 | 35.5 | 0.0794 | 1.62 | 390 | 410 | 19 | 27 | CC(=O)N[C@@H](Cc1c[nH]c2ccccc12)C(=O)N[C@@H](C)C(=O)N[C@@H](Cc1ccc(O)cc1)C(=O)NCCN1CCN(CCCCC2CCN(CC(=O)N3c4ccccc4NC(=O)c4ccccc43)CC2)CC1 | –
– | – | 1200 | 537 | > 10000 | 240 | 417 | 4.4 | > 36 | 1.7 | 2.2 | CC(=O)N[C@@H](CCC(N)=O)C(=O)N[C@@H](C)C(=O)N[C@@H](CC(C)C)C(=O)NCCCCC1CCN(CC(=O)N2c3ccccc3NC(=O)c3ccccc32)CC1 | –
– | – | 95.5 | 1.26 | 44.7 | 0.174 | 1.26 | 560 | 240 | 8.1 | 8.3 | CC(=O)N[C@@H](CCCCN)C(=O)N[C@@H](C)C(=O)N[C@@H](Cc1ccc(O)cc1)C(=O)NCCN1CCN(CCCCC2CCN(CC(=O)N3c4ccccc4NC(=O)c4ccccc43)CC2)CC1 | –
– | – | 7080 | 85.1 | 5370 | 79.4 | 209 | 98 | 69 | 2.7 | 1.1 | CCC(=O)NCCCCC1CCN(CC(=O)N2c3ccccc3NC(=O)c3ccccc32)CC1 | –
– | – | 2400 | 107 | 1260 | 5.37 | 56.2 | 410 | 260 | 9.8 | 18 | N=C(N)NCCC[C@H](N)C(=O)NCCCCC1CCN(CC(=O)N2c3ccccc3NC(=O)c3ccccc32)CC1 | –
– | – | – | – | – | – | – | – | – | – | – | CN1[C@@H]2CC[C@H]1C[C@@H](OC(=O)C(CO)c1ccccc1)C2 (stereo not given in full) | Dose-dependent effect
– | – | 708 | 87.1 | 10000 | 46.8 | 295 | 15 | 210 | 6.6 | 1.8 | CC(=O)N[C@@H](Cc1ccc(O)cc1)C(=O)N[C@@H](CCCCN)C(=O)NCCCCC1CCN(CC(=O)N2c3ccccc3NC(=O)c3ccccc32)CC1 | –
– | – | 29.5 | 2.34 | 28.2 | 0.115 | 3.24 | 260 | 290 | 28 | 22 | CC(=O)N[C@@H](Cc1ccc(O)cc1)C(=O)N[C@@H](C)C(=O)N[C@@H](CCCCN)C(=O)NCCN1CCN(CCCCC2CCN(CC(=O)N3c4ccccc4NC(=O)c4ccccc43)CC2)CC1 | –
– | – | 209 | 178 | 5010 | 9.33 | 57.5 | 23 | 550 | 5.9 | 19 | CC(=O)N[C@@H](Cc1ccc(O)cc1)C(=O)N[C@@H](C)C(=O)N[C@@H](CCCCN)C(=O)NCCCCC1CCN(CC(=O)N2c3ccccc3NC(=O)c3ccccc32)CC1 | –
– | – | 33.9 | 1.45 | 13.2 | 0.0794 | 2.57 | 230 | 180 | 35 | 20 | CN1CC=C(c2nsnc2OCCCN2CCN(CCCCC3CCN(CC(=O)N4c5ccccc5NC(=O)c5ccccc54)CC3)CC2)CC1 | –
– | – | 70.8 | 1.41 | 27.5 | 0.0794 | 1.12 | 780 | 260 | 12 | 14 | CC(=O)N[C@@H](CCCCN)C(=O)N[C@@H](Cc1ccc(O)cc1)C(=O)NCCN1CCN(CCCCC2CCN(CC(=O)N3c4ccccc4NC(=O)c4ccccc43)CC2)CC1 | –
– | – | 141 | 2.14 | 16.2 | 0.0794 | 0.912 | 1900 | 220 | 13 | 32 | CC(=O)N[C@@H](Cc1ccc(O)cc1)C(=O)N[C@@H](CCCCN)C(=O)NCCN1CCN(CCCCC2CCN(CC(=O)N3c4ccccc4NC(=O)c4ccccc43)CC2)CC1 | –
– | – | 977 | 97.7 | 1480 | 11.2 | 148 | 86 | 140 | 13 | 8.4 | CC(=O)N[C@@H](CCCNC(=N)N)C(=O)NCCCCC1CCN(CC(=O)N2c3ccccc3NC(=O)c3ccccc32)CC1 | –
– | – | 295 | 2.4 | 61.7 | 0.24 | 1.2 | 1300 | 270 | 5.4 | 9.6 | CC(=O)N[C@@H](CCC(N)=O)C(=O)N[C@@H](CC(C)C)C(=O)NCCN1CCN(CCCCC2CCN(CC(=O)N3c4ccccc4NC(=O)c4ccccc43)CC2)CC1 | –
